Bioassay records: PubChem BioAssay, several laboratories
MC4R barr agon: MC4R agonists recruiting beta-arrestin, primary screen, cell-based, luminescence, agonist arm of biased-ligand search. activation, % at 8.9 µM. hit rate 0.98% among 360,000. Melanocortin receptor 4 (Homo sapiens), P32245. AID 540308, 2011. U2OS MC4R beta-arrestin complementation; percent of melanotan II response, DMSO zero;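 active = activation above a per-plate cutoff, the mean activation of sample wells on that plate plus 3 SD, cut at about 8% in these data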
MC4R antagonist: MC4R antagonists of cAMP signaling, primary screen, cell-based, TR-FRET, antagonist arm of biased-ligand search; Melanocortin receptor 4 (Homo sapiens), P32245; hit rate 0.48% among 360,000; MC4R-expressing cells, MTII-stimulated cAMP, LANCE TR-FRET; AID 540295, 2011; inhibition, % at 6.5 µM;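 active = inhibition above its plate's cutoff, the mean of tested wells on that plate plus 3 SD, cut at about 29% in these data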;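 also: 0% = Melanotan II alone and 100% = Melanotan II plus saturating MCL0020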
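material = U2OS cells stably expressing human melanocortin 4 receptor (MC4R) | also added = Melanotan II challenge | dosing = single nominal compound dose of 6.5 µM | detection = TR-FRET with Eu-cAMP and labeled anti-cAMP, 671 nm | replication = singlicate | timing = compound 30 min, challenge 1 h, detection 1 h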
Exocytosis inh: LAMP-1 surface exposure blockers, TALL-104 cells – cell-based, flow cytometry, MLPCN library, primary screen; TALL-104 LAMP-1 surface exposure; cells stimulated with thapsigargin and PMA; hit rate 0.66% among 360,000; AID 651702, 2012; inhibition, % at 10 µM;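 active = inhibition above about 55%, limit read from the data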
Myeloid diff MLP: induction of myeloid progenitor differentiation, primary screen, cell-based, flow cytometry, MLPCN library; ER-HoxA9 myeloid progenitors, lysozyme-GFP differentiation; calls only at 10 µM; hit rate 1% among 360,000;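 active = normalized GFP-positive differentiation at or above the plate's own cutoff, the solvent-only control mean plus 3 SD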;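 also: cells exposed to compound for four days before flow analysis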
EBI2 block: EBI2 receptor antagonists, beta-arrestin recruitment, primary screen, cell-based, luminescence, 7a,25-OHC stimulation, uHTS; inhibition, % at 5 µM; AID 651636, 2012; hit rate 0.81% among 360,000; 7a,25-OHC stimulated; in the data active = inhibition above about 38%;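 also: enzyme fragment complementation signal reports receptor beta-arrestin coupling in cells; 0% = agonist plus DMSO wells and 100% = wells without agonist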
Target sequence (P32249 whole entry, looked up, the tested form may be a part): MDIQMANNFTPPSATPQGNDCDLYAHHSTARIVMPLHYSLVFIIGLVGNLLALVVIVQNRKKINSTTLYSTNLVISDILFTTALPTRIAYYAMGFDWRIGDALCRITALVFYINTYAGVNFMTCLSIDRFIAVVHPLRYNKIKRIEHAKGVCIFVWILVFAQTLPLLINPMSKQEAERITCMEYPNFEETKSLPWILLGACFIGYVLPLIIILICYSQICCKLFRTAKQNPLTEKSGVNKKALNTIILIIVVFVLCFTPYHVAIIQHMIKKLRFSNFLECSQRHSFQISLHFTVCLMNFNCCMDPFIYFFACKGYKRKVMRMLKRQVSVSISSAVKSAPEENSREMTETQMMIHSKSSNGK
Myeloid diff CP1: inducers of myeloid progenitor differentiation, confirmation, cell-based, GFP/Mac1 flow cytometry, cherry pick 01; shares compounds with Myeloid diff MLP; ER-HoxA9 myeloid progenitors, GFP/Mac1 double-positive flow; calls only; hit rate 2% among 2,300;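 active = share of green or green-and-red cells above 9 and 9% in run 1 or 4 and 3% in run 2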
GFP autofluor: flagged as fluorescent in myeloid differentiation counter-screen; shares compounds with Myeloid diff MLP; ER-HoxA9 myeloid progenitors, no estrogen, GFP autofluorescence flow cytometry; vehicle wells 0%, positive control 100%; fluorescence response, % (test concentration not listed); hit rate 7.4% among 2,300;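 active = over 5% cells positive for green fluorescent reporter, or over 2% positive for both it and APC stain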;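 also: range taken on the double positive population between DMSO and positive control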
Numbers without * were called inactive. Most compounds without a hit are left out; they make up all but 3.7% or so of the library.

Cc1ccc(C(=O)c2ccc(C)cc2)cc1 was read as MC4R barr agon 1, MC4R antagonist 4, Exocytosis inh -2, Myeloid diff MLP inactive and EBI2 block -6.
`CCOc1cccc(/C=N/NC(=O)c2cc(-c3cccn3C)n[nH]2)c1O` gave MC4R barr agon -2, MC4R antagonist 4, Exocytosis inh -4, Myeloid diff MLP active, EBI2 block 12, Myeloid diff CP1 inactive and GFP autofluor 0.
Screening Cc1c(C(=O)C(C)C)n(C)c2ccccc12 returned MC4R barr agon 4, MC4R antagonist -1, Exocytosis inh -4, Myeloid diff MLP inactive, EBI2 block 6, Myeloid diff CP1 inactive and GFP autofluor 0.
CCOC(=O)c1c(C)n(C)c2ccc(OC)c([N+](=O)[O-])c12 was read as MC4R barr agon 2, MC4R antagonist 7, Exocytosis inh -16, Myeloid diff MLP inactive and EBI2 block 1.
`O=C(CSc1nc2ccsc2c(=O)n1NC(=O)c1ccccc1)Nc1nccs1` gave MC4R barr agon 1, MC4R antagonist -2, Exocytosis inh -1, Myeloid diff MLP active, EBI2 block -1, Myeloid diff CP1 inactive and GFP autofluor 0.
CC1CCc2sc(C(=O)NN)cc2C1 (stereo not given) was read as MC4R barr agon -2, MC4R antagonist 4, Exocytosis inh 0, Myeloid diff MLP inactive and EBI2 block 2.
Screening NNC(=O)COc1ccc(C(F)(F)F)cc1 returned MC4R barr agon 2, MC4R antagonist 5, Exocytosis inh -6, Myeloid diff MLP inactive and EBI2 block -3.
For O=C(NCC1CCCCC1)c1ccc(=O)[nH]c1 the results were MC4R barr agon 0, MC4R antagonist -5, Exocytosis inh -7, Myeloid diff MLP inactive and EBI2 block -10.
CC(NC(=O)COc1ccccc1Cl)c1ccccc1 (stereo not given) was read as MC4R barr agon 0, MC4R antagonist 19, Exocytosis inh -15, Myeloid diff MLP inactive and EBI2 block 3.
CS(=O)(=O)NCCSCc1ccco1 was read as MC4R barr agon 1, MC4R antagonist -6, Exocytosis inh 0, Myeloid diff MLP inactive, EBI2 block 1, Myeloid diff CP1 inactive and GFP autofluor 1.
Screening O=C(Cc1ccc([N+](=O)[O-])cc1)OCc1ccc([N+](=O)[O-])cc1 returned MC4R barr agon -1, MC4R antagonist -5, Exocytosis inh 6, Myeloid diff MLP inactive and EBI2 block -5.
`O=C(NCCc1ccco1)C(=O)NCC1CCCN1S(=O)(=O)c1ccccc1` (stereo not given) gave MC4R barr agon -2, MC4R antagonist -14, Exocytosis inh 3, Myeloid diff MLP active, EBI2 block 2, Myeloid diff CP1 inactive and GFP autofluor 0.
Screening COc1ccc(CNC(=O)C2CCN(S(=O)(=O)c3c(C)noc3/C=C/N(C)C)CC2)cc1 returned MC4R barr agon 1, MC4R antagonist 14, Exocytosis inh 2, Myeloid diff MLP inconclusive and EBI2 block 15.
`Cc1ccc(NC(=O)Nc2nnc([C@H]3C[C@H](O)[C@@H](CO)O3)s2)cc1` gave MC4R barr agon 1, MC4R antagonist 16, Exocytosis inh 3, Myeloid diff MLP inactive and EBI2 block -1.
Screening Cc1ccnc(NC(=O)C2CC(=O)N(Cc3ccccc3)C2)c1 (stereo not given) returned MC4R barr agon -3, MC4R antagonist 2, Exocytosis inh 0, Myeloid diff MLP inactive and EBI2 block 0.
For CC(C)(C)c1cc(Cl)c(O)c(NC(=S)NC(=O)c2cccnc2)c1 the results were MC4R barr agon -3, MC4R antagonist -2, Exocytosis inh -2, Myeloid diff MLP active, EBI2 block 19, Myeloid diff CP1 inactive and GFP autofluor 0.
CCCCN1C(=O)C(CC(=O)NCCc2ccccn2)CC(C(=O)N(C)C)=C1C (stereo not given) was read as MC4R barr agon 1, MC4R antagonist 11, Exocytosis inh -5, Myeloid diff MLP inactive, EBI2 block 2, Myeloid diff CP1 inactive and GFP autofluor 18*.
For CC(=O)NN1C(=O)c2ccc3c4c(ccc(c24)C1=O)C(=O)N(NC(C)=O)C3=O the results were MC4R barr agon -2, MC4R antagonist -33, Exocytosis inh 12, Myeloid diff MLP active, EBI2 block -26, Myeloid diff CP1 inactive and GFP autofluor 0.
Screening Cc1ccc(C(=O)NC(=S)c2c(C)cc3ccccn23)cc1 returned MC4R barr agon -1, MC4R antagonist -10, Exocytosis inh 0, Myeloid diff MLP active, EBI2 block -3, Myeloid diff CP1 inactive and GFP autofluor 11*.
Cc1c(OCC(=O)NCc2ccccn2)ccc2c(-c3ccccc3)cc(=O)oc12 was read as MC4R barr agon -1, MC4R antagonist 9, Exocytosis inh 0, Myeloid diff MLP active, EBI2 block 3, Myeloid diff CP1 inactive and GFP autofluor 0.
For O=C(O)c1ccccc1N/N=C/c1c(Sc2nnnn2-c2ccccc2)nc2ccccn2c1=O the results were MC4R barr agon -1, MC4R antagonist -7, Exocytosis inh 12, Myeloid diff MLP active, EBI2 block -11, Myeloid diff CP1 active and GFP autofluor 2.
For COc1ccc(CN(C(=O)CN2C(=O)COc3ccccc32)C2CCCC2)c(OC)c1 the results were MC4R barr agon 1, MC4R antagonist 14, Exocytosis inh 2, Myeloid diff MLP inactive, EBI2 block 18, Myeloid diff CP1 inactive and GFP autofluor 0.
Nc1ncnc2nc(SCC(=O)Nc3ccccc3F)[nH]c12 was read as MC4R barr agon -3, MC4R antagonist 2, Exocytosis inh -5, Myeloid diff MLP inactive and EBI2 block -4.
For Cc1ccc(Oc2ccc(-c3nc(N)nc(N)n3)cc2)cc1 the results were MC4R barr agon 2, MC4R antagonist 15, Exocytosis inh 0, Myeloid diff MLP active, EBI2 block -2, Myeloid diff CP1 inactive and GFP autofluor 0.
